Values after ≈ are worked out from the molar mass of the structure shown. Active and inactive are the calls of the source. No cut-off for these calls is given here.
Legend:
Staphylococcus aureus [1] = test: Antibacterial activity against Staphylococcus aureus ATCC 6538 after 24 to 48 hrs by twofold serial dilution method; assay type: functional
How it was run: (§1)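 Broth microdilution in Müller–Hinton broth. DMSO stocks at 800 were diluted twofold from 400 down to 6.25. Wells received 10^6 CFU/mL bacterial suspension and were incubated at 36 °C for 24–48 h, with controls. MIC was read per well. Duplicate assays; run only for compounds giving inhibition zones ≥14 mm.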

Bacillus subtilis [2] = test: Antibacterial activity against Bacillus subtilis NRRL B-14819 after 24 to 48 hrs by twofold serial dilution method; assay type: functional; how it was run: as §1
Micrococcus luteus [3] = test: Antibacterial activity against Micrococcus luteus ATCC 21881 after 24 to 48 hrs by twofold serial dilution method; assay type: functional; how it was run: as §1
Escherichia coli [4] = test: Antibacterial activity against Escherichia coli ATCC 25922 after 24 to 48 hrs by twofold serial dilution method; assay type: functional; how it was run: as §1
Pseudomonas aeruginosa [5] = test: Antibacterial activity against Pseudomonas aeruginosa ATCC 27853 after 24 to 48 hrs by twofold serial dilution method; assay type: functional; how it was run: as §1
Klebsiella pneumoniae [6] = test: Antibacterial activity against Klebsiella pneumoniae isolate after 24 to 48 hrs by twofold serial dilution method; assay type: functional; how it was run: as §1
Candida albicans [7] = test: Antifungal activity against Candida albicans isolate after 72 hrs by twofold serial dilution method; assay type: functional
Aspergillus fumigatus [8] = test: Antifungal activity against Aspergillus fumigatus isolate after 72 hrs by twofold serial dilution method; assay type: functional
Candida tropicalis = test: Antifungal activity against Candida tropicalis isolate after 72 hrs by twofold serial dilution method; assay type: functional, organism-based
Pichia kudriavzevii = test: Antifungal activity against Candida krusei isolate after 72 hrs by twofold serial dilution method; assay type: functional, organism-based
Aspergillus niger = test: Antifungal activity against Aspergillus niger isolate after 72 hrs by twofold serial dilution method; assay type: functional, organism-based
Trichophyton rubrum = test: Antifungal activity against Trichophyton rubrum isolate after 72 hrs by twofold serial dilution method; assay type: functional, organism-based
Staphylococcus aureus [9] = test: Antibacterial activity against Staphylococcus aureus ATCC 6538 at 1 mg/mL after 24 hrs by agar diffusion method; assay type: functional; settings: ATCC 6538, 24 h, read-out: Diameter of inhibition zone
How it was run: (§2)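 Agar disc diffusion: 5 mm sterile paper discs soaked in 1 mg/mL test solution in DMSO were placed on agar seeded with the organism, in triplicate, with a DMSO-only control. Bacterial plates were incubated at 37 °C for 24 h and fungal plates for 7 days. Read-out was the average inhibition-zone diameter in mm. Fungi were clinical isolates.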

Bacillus subtilis [10] = test: Antibacterial activity against Bacillus subtilis NRRL B-14819 at 1 mg/mL after 24 hrs by agar diffusion method; assay type: functional; settings: read-out: Diameter of inhibition zone; how it was run: as §2
Micrococcus luteus [11] = test: Antibacterial activity against Micrococcus luteus ATCC 21881 at 1 mg/mL after 24 hrs by agar diffusion method; assay type: functional; settings: ATCC 21881, 24 h, read-out: Diameter of inhibition zone; how it was run: as §2
Escherichia coli [12] = test: Antibacterial activity against Escherichia coli ATCC 25922 at 1 mg/mL after 24 hrs by agar diffusion method; assay type: functional; settings: ATCC 25922, 24 h, read-out: Diameter of inhibition zone; how it was run: as §2
Pseudomonas aeruginosa [13] = test: Antibacterial activity against Pseudomonas aeruginosa ATCC 27853 at 1 mg/mL after 24 hrs by agar diffusion method; assay type: functional; settings: ATCC 27853, 24 h, read-out: Diameter of inhibition zone; how it was run: as §2
Klebsiella pneumoniae [14] = test: Antibacterial activity against Klebsiella pneumoniae isolate at 1 mg/mL after 24 hrs by agar diffusion method; assay type: functional; settings: read-out: Diameter of inhibition zone; how it was run: as §2
Candida albicans [15] = test: Antifungal activity against Candida albicans isolate at 1 mg/mL after 7 days by twofold serial dilution method; assay type: functional; settings: 168 h, read-out: Diameter of inhibition zone
Aspergillus fumigatus [16] = test: Antifungal activity against Aspergillus fumigatus isolate at 1 mg/mL after 7 days by agar diffusion method; assay type: functional; settings: 168 h, read-out: Diameter of inhibition zone; how it was run: as §2
Mus musculus [17] = test: Anticonvulsant activity in Wister albino mouse assessed as protection against subcutaneous metrazole-induced seizures at 100 mg/kg, ip administered 30 mins before metrazole challenge measured after 30 mins; assay type: functional; settings: route intraperitoneal
How it was run: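 Wistar albino mice, either sex, 25–30 g, 3 months old, in groups of six. Compounds in DMSO were given ip at 30, 100 or 300 mg/kg; vehicle-only controls. After 30 min, metrazole 100 mg/kg in DMSO was injected sc at the posterior midline. Protection meant absence of any clonic spasm lasting ≥5 s; scored as protected/tested.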

Mus musculus [18] = test: Anticonvulsant activity in Wister albino mouse assessed as protection against maximal electroshock-induced seizures at 100 mg/kg, ip administered 30 mins before metrazole challenge measured after 30 mins; assay type: functional; settings: route intraperitoneal

Compound | MIC (Staphylococcus aureus [1]) | MIC (Bacillus subtilis [2]) | MIC (Micrococcus luteus [3]) | MIC (Escherichia coli [4]) | MIC (Pseudomonas aeruginosa [5]) | MIC (Klebsiella pneumoniae [6]) | MIC (Candida albicans [7]) | MIC (Aspergillus fumigatus [8]) | Activity (Candida tropicalis) | Activity (Pichia kudriavzevii) | Activity (Aspergillus niger) | Activity (Trichophyton rubrum) | zone of inhibition at 1000 µg/mL (Staphylococcus aureus [9]) | zone of inhibition at 1000 µg/mL (Bacillus subtilis [10]) | zone of inhibition at 1000 µg/mL (Micrococcus luteus [11]) | zone of inhibition at 1000 µg/mL (Escherichia coli [12]) | zone of inhibition at 1000 µg/mL (Pseudomonas aeruginosa [13]) | zone of inhibition at 1000 µg/mL (Klebsiella pneumoniae [14]) | zone of inhibition at 1000 µg/mL (Candida albicans [15]) | zone of inhibition at 1000 µg/mL (Aspergillus fumigatus [16]) | also measured
Clc1ccc(C(Cn2nnnc2Cc2ccccc2)OCc2nnc(Nc3ccccc3)o2)cc1 (stereo not drawn) | 25 µg/mL (≈ 51.2 µM) | 50 µg/mL (≈ 102 µM) | ≥ 200 µg/mL | 50 µg/mL (≈ 102 µM) | ≥ 200 µg/mL | ≥ 200 µg/mL | 25 µg/mL (≈ 51.2 µM) | ≥ 200 µg/mL | inactive | inactive | inactive | inactive | ≥ 14 mm | ≥ 14 mm | ≥ 14 mm | ≥ 14 mm | ≥ 14 mm | ≥ 14 mm | ≥ 14 mm | ≥ 14 mm | –
Sc1nnc(COC(Cn2nnnc2Cc2ccccc2)c2ccc(Cl)cc2)n1-c1ccccc1 (stereo not drawn) | 50 µg/mL (≈ 99.2 µM) | 100 µg/mL (≈ 198 µM) | ≥ 200 µg/mL | 100 µg/mL (≈ 198 µM) | ≥ 200 µg/mL | ≥ 200 µg/mL | 50 µg/mL (≈ 99.2 µM) | ≥ 200 µg/mL | inactive | inactive | inactive | inactive | ≥ 14 mm | ≥ 14 mm | ≥ 14 mm | ≥ 14 mm | ≥ 14 mm | ≥ 14 mm | ≥ 14 mm | ≥ 14 mm | Activity (Mus musculus [17]): 0%; Activity (Mus musculus [18]): 33%
Clc1ccc(C2Cn3nnnc3Cc3ccccc32)cc1 (stereo not drawn) | 50 µg/mL (≈ 168 µM) | ≥ 200 µg/mL | ≥ 200 µg/mL | 50 µg/mL (≈ 168 µM) | ≥ 200 µg/mL | ≥ 200 µg/mL | ≥ 200 µg/mL | 25 µg/mL (≈ 84.2 µM) | inactive | inactive | inactive | inactive | ≥ 14 mm | ≥ 14 mm | ≥ 14 mm | ≥ 14 mm | ≥ 14 mm | ≥ 14 mm | ≥ 14 mm | ≥ 14 mm | Activity (Mus musculus [17]): 0%; Activity (Mus musculus [18]): 33%
Clc1ccc(COC(Cn2ccnc2)c2ccc(Cl)cc2Cl)c(Cl)c1 (stereo not drawn) [MICONAZOLE] | – | – | – | – | – | – | 3.12 µg/mL (≈ 7.5 µM) | 3.12 µg/mL (≈ 7.5 µM) | – | – | – | – | – | – | – | – | – | – | – | – | –
Sc1nnc(COC(Cn2nnc(-c3ccccc3)n2)c2ccc(Cl)cc2)o1 (stereo not drawn) | 6.25 µg/mL (≈ 15.1 µM) | 25 µg/mL (≈ 60.3 µM) | 50 µg/mL (≈ 121 µM) | 25 µg/mL (≈ 60.3 µM) | 50 µg/mL (≈ 121 µM) | 100 µg/mL (≈ 241 µM) | – | – | inactive | inactive | inactive | inactive | ≥ 14 mm | ≥ 14 mm | ≥ 14 mm | ≥ 14 mm | ≥ 14 mm | ≥ 14 mm | ≥ 14 mm | ≥ 14 mm | Activity (Mus musculus [17]): 33%; Activity (Mus musculus [18]): 0%
Sc1nnc(COC(Cn2nnnc2Cc2ccccc2)c2ccc(Cl)cc2)n1-c1ccc(Cl)cc1 (stereo not drawn) | 25 µg/mL (≈ 46.4 µM) | 50 µg/mL (≈ 92.9 µM) | 100 µg/mL (≈ 186 µM) | 50 µg/mL (≈ 92.9 µM) | ≥ 200 µg/mL | ≥ 200 µg/mL | 25 µg/mL (≈ 46.4 µM) | ≥ 200 µg/mL | inactive | inactive | inactive | inactive | ≥ 14 mm | ≥ 14 mm | ≥ 14 mm | ≥ 14 mm | ≥ 14 mm | ≥ 14 mm | ≥ 14 mm | ≥ 14 mm | –
Sc1nnc(COC(Cn2nnnc2Cc2ccccc2)c2ccc(Cl)cc2)o1 (stereo not drawn) | 50 µg/mL (≈ 117 µM) | 100 µg/mL (≈ 233 µM) | 100 µg/mL (≈ 233 µM) | ≥ 200 µg/mL | ≥ 200 µg/mL | ≥ 200 µg/mL | 100 µg/mL (≈ 233 µM) | ≥ 200 µg/mL | inactive | inactive | inactive | inactive | ≥ 14 mm | ≥ 14 mm | ≥ 14 mm | ≥ 14 mm | ≥ 14 mm | ≥ 14 mm | ≥ 14 mm | ≥ 14 mm | –
Sc1nnc(COC(Cn2nnc(-c3ccccc3)n2)c2ccc(Cl)cc2)n1-c1ccccc1 (stereo not drawn) | 12.5 µg/mL (≈ 25.5 µM) | 50 µg/mL (≈ 102 µM) | 50 µg/mL (≈ 102 µM) | 50 µg/mL (≈ 102 µM) | 100 µg/mL (≈ 204 µM) | 50 µg/mL (≈ 102 µM) | – | – | inactive | inactive | inactive | inactive | ≥ 14 mm | ≥ 14 mm | ≥ 14 mm | ≥ 14 mm | ≥ 14 mm | ≥ 14 mm | ≥ 14 mm | ≥ 14 mm | Activity (Mus musculus [17]): 33%; Activity (Mus musculus [18]): 33%
Clc1ccccc1C(c1ccccc1)(c1ccccc1)n1ccnc1 [CLOTRIMAZOLE] | – | – | – | – | – | – | 6.25 µg/mL (≈ 18.1 µM) | 12.5 µg/mL (≈ 36.2 µM) | – | – | – | – | – | – | – | – | – | – | – | – | –

— ChEMBL document CHEMBL1152796, “Azole antimicrobial pharmacophore-based tetrazoles: synthesis and biological evaluation as potential antimicrobial and anticonvulsant agents” (Bioorg Med Chem, 2009)
